Source: PubChem BioAssay (Broad Institute)
Glyco luc inh: increase of ERlucT glycosylation luciferase signal, primary screen, N-linked glycosylation inhibitor project, D54 ERlucT cells, luminescence, set 2; D54 ERlucT glycosylation luciferase reporter, 24 h; percent of 100 nM tunicamycin response; reporter increase, % at 12.5 µM; 360,000 tested, 0.23% active; AID 588692, 2011;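 active means mean luciferase reporter signal, scaled so untreated is 0 and the glycosylation-blocking control 100, at or above a set limit in every replicate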;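 further: luciferase carries N-glycosylation sites so blocking glycosylation raises the light; 0% = median of neutral control wells and 100% = median of 100 nM tunicamycin wells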
AF4-AF9 inh: inhibitors of AF4 peptide binding to AF9, primary screen, biochemical, AlphaScreen, biotin-AF4 peptide, FLAG-AF9, single point. Protein AF-9 (Homo sapiens), P42568. 350,000 tested, 0.47% active. inhibition, % at 10 µM. AID 651704, 2012;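 active means every replicate reaching a set inhibition limit, whatever the replicate mean, cut at about 25% in these data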;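 further: 0% = plate neutral control median and 100% = total signal loss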
RAD54 branch: inhibitors of human RAD54 branch migration, primary screen, biochemical, fluorescence, single point; 360,000 tested, 0.14% active; inhibition, % at 10.4 µM; RAD54 Holliday junction branch migration, FAM/BHQ fluorescence; AID 602329, 2012;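 active means mean normalized replicate activity at least 40 and at least half of replicates scoring 40 or more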;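 further: 0% = median of neutral control wells and 100% = median of positive control wells; inhibitors cause a drop in the FAM fluorescence signal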
FN deposit inh: inhibitors of fibronectin matrix deposition, primary screen, AH1F cells, Alexa488-fibronectin fluorescence, plate reader. AH1F fibroblasts, overnight. inhibition, % at 12.6 µM. 350,000 tested, 0.086% active. AID 743247, 2014;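 active means mean inhibition across replicates of 30% or more, regardless of how many single replicates reach that level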;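 further: positive control wells lacked labelled fibronectin entirely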
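Material: AH1F fibroblast monolayer depositing Alexa488-labelled fibronectin into matrix | Input: 10000 AH1F cells/well | Medium: DMEM plus 2% serum, read in PBS | Reagent: Alexa488-fibronectin, 24 nM final in well | Compound dosing: One dose per compound, pinned | Schedule: 1 h adhesion, overnight exposure | Measured by: Fluorescence at 485 nm excitation, 525 nm emission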
NSD2 HMT inh: NSD2 histone methyltransferase inhibitors, primary screen, biochemical, AlphaScreen, single concentration, set 2; Histone-lysine N-methyltransferase NSD2 (Homo sapiens), O96028; NSD2 peptide methylation, 120 min; inhibition, % at 12.5 µM; 310,000 tested, 0.54% active; in the data active means inhibition above about 50%
RAD52 inh: RAD52 DNA annealing inhibitors, primary screen, biochemical, FRET, single point, set 2. 360,000 tested, 0.46% active. recombinant RAD52 DNA annealing, FRET fluorescence. AID 651710, 2012. inhibition, % at 18.7 µM;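 active means every replicate showing at least 50% inhibition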
AlphaScreen art: AlphaScreen signal interference with preloaded methylated product, dose response, artefact control for NSD2 inhibitor project, biochemical, cherry-picked samples; 1,500 tested, 9.4% active; AlphaScreen artifact counterscreen, preloaded methylated H4 peptide; shares compounds with NSD2 HMT inh; AC35, µM (highest dose often 10 µM), for inactives: at the top dose activity change, negative = signal loss; call rule not given here
* = called active by the depositor; . = no result given; + = active, no number. Hits are enriched below; roughly 1.2% of the tested compounds scored in any of these assays.

SMILES | Glyco luc inh | AF4-AF9 inh | RAD54 branch | FN deposit inh | NSD2 HMT inh | RAD52 inh | AlphaScreen art
C=CCn1c(SCc2ccc3c(c2)OCO3)nc2scc(-c3ccco3)c2c1=O | 1 | . | -15 | 6 | 117* | . | -3%
Cc1ccc(S(=O)(=O)N2CCCCC2CCNC(=O)C(=O)Nc2ccccc2F)cc1 (centres undefined) | 13 | -28 | 3 | 1 | 95* | -6 | 2%
O=C(CCSc1nc(-c2ccccc2)c(-c2ccccc2)o1)N1CCCCC1 | -5 | 4 | . | -2 | 0 | -7 | .
COc1ccc(C2N(C(=O)C(F)(F)F)C(C)CN2S(=O)(=O)c2ccc(C)cc2)cc1 (centres undefined) | 0 | -6 | 1 | -7 | 86* | -8 | 1%
C[C@@H]1CN([C@H](C)CO)C(=O)c2cccc(NC(=O)Nc3ccc(F)cc3)c2O[C@@H]1CN(C)S(C)(=O)=O | . | -1 | -6 | . | . | 5 | .
CC(/C=N/NC(=O)c1cc(C(C)(C)C)[nH]n1)=C\c1ccccc1 | 3 | . | . | . | 0 | . | .
CC(C)[C@@H]1CC=CC[C@@H](C)Oc2ccccc2C(=O)N(C)[C@H](C)C(=O)N1 (mixture of isomers) | . | . | . | 3 | . | . | .
CC(=O)c1cccc(NC(=O)c2csc(-n3nc(C)cc3C(F)(F)F)n2)c1 | 1 | . | 12 | -13 | 125* | . | 1%
COc1ccc(NC(=S)NCCCN2CCOCC2)cc1 | 1 | 0 | . | -5 | -2 | -4 | .
O=C1c2cccc(Sc3ccccc3)c2C(=O)c2c(Sc3ccccc3)cccc21 | -2 | 5 | 0 | -13 | 76* | -23 | -17%
Cc1cccc(Nc2nc(NCc3ccco3)nc(N)c2[N+](=O)[O-])c1 | -2 | -10 | -17 | 8 | 96* | -9 | -5%
CCCNC(=O)[C@@H]1[C@@H](CO)[C@@H]2Cn3c(ccc(C4=CCCCC4)c3=O)[C@H]1N2Cc1cocn1 | . | 3 | -4 | . | . | -4 | .
CC1=NN(c2cccc(C(=O)O)c2)C(=O)/C1=C\C=C\c1ccco1 | 3 | . | 14 | . | + | . | 7.2µM*
CCN1C(=O)CS/C1=N\S(=O)(=O)c1ccc(Cl)cc1 | 3 | -1 | -7 | 3 | 6 | -16 | .
Cc1ccc(-n2ncc3c2CC(C)(C)CC3NC(=O)CCn2cncn2)cc1 (centres undefined) | -1 | -1 | -8 | 0 | -1 | -11 | .
Fc1ccc(NC(=S)Nc2cccc3cnccc23)cc1 | 7 | 2 | . | 2 | 30 | 10 | .
CC(C)(C)NC(=O)COC(=O)c1ccc2c(c1)C(=O)N(Cc1ccco1)C2=O | 1 | 1 | 2 | -6 | 75* | -10 | -1%
C[C@@H](NC(=O)[C@@H]1[C@@H](CO)[C@@H]2Cn3c(cccc3=O)[C@H]1N2Cc1cccnc1)c1ccccc1 | . | -2 | -1 | . | . | -9 | .
COc1ccc2c3c(n(C)c2c1)[C@@H](CO)N(Cc1ccccc1Cl)CC31CN(C(C)=O)C1 | . | 0 | . | . | . | . | .
O=C(C[C@H]1CC[C@H](NC(=O)NC2CCCC2)[C@@H](CO)O1)NCc1ccc(F)cc1 | . | 2 | -2 | . | . | 7 | .
CNCc1ccccc1Sc1ccc(O)c(O)c1 | -1 | 1 | . | -1 | 64* | -1 | -8%
CCOC(=O)c1cc(-c2ccc(F)cc2)nc2c1c(=O)[nH]c(=O)n2Cc1ccccc1 | -2 | -1 | -2 | -2 | 86* | -19 | 3%
C=CCOc1ccc(/C=C2\SC(=S)N(NS(=O)(=O)c3ccc(C)cc3)C2=O)cc1 | 2 | -2 | 8 | 3 | 55* | -14 | -14%
Cc1[nH][nH]c(=O)c1C(c1ccc(-c2ccccc2C(=O)O)o1)c1c(C)[nH][nH]c1=O | 6 | -1 | . | -4 | 78* | -16 | -1%
O=C(NC1=NCCS1)c1csc2ccccc12 | -9 | . | 7 | -8 | 70* | . | -3%
